Legend:
Format in all cases: cell-based
[1] = biological target: T1, full-length wild-type LPA1 (Homo sapiens, UniProt Q92633); test: Ca2+ mobilization assay in B103 cells expressing full-length wild-type LPA1; settings: read-out: EC50, Ca2+ mobilization assay; B103 cells heterologously expressing full-length wild-type LPA1; normalized to 3 μM 1-oleoyl-LPA (Figure 6D)
[2] = biological target: T1, full-length wild-type LPA1; test: cAMP assay; settings: read-out: EC50, cAMP assay; B103 cells expressing full-length wild-type LPA1; 10 μM forskolin; n=2 (Figure 6D)
LPA1 [3] = biological target: T2, LPA1 (Homo sapiens, UniProt Q92633); test: Neurite retraction assay in B103 cells expressing LPA1; settings: stable cell line expressing LPA1, 15 min treatment
T2 sequence (Q92633 whole entry): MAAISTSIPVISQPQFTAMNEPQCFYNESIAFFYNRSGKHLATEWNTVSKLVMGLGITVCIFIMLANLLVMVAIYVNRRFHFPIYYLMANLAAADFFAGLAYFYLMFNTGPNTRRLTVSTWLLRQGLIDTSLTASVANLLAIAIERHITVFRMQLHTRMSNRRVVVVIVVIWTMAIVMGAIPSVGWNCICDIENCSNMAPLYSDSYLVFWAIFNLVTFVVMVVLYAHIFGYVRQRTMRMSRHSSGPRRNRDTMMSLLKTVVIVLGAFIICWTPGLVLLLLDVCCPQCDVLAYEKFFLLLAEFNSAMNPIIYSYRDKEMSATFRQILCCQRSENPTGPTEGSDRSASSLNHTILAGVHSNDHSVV
Method in brief: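 B103 rat neuroblastoma stable line carrying HA-tagged full-length human LPA1 (G418-selected, sorted for high anti-HA staining), serum-starved overnight in FreeStyle 293 medium. Cells were given ligands for 15 min at 37°C, washed, and fixed in 2% paraformaldehyde. Under the microscope, round cells lacking neurite extensions were counted and expressed as a percentage of observed cells.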

LPA1 [4] = biological target: T2, LPA1; test: F-actin stress fiber formation assay in B103 cells expressing LPA1; settings: 15 min treatment
Method in brief: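 Rat neuroblastoma B103 cells stably expressing HA-tagged full-length human LPA1 (G418 selection, FACS-sorted for high anti-HA signal), starved overnight in FreeStyle 293 medium, then exposed to ligands for 15 min at 37°C. Cells were fixed with 2% paraformaldehyde, washed with 0.3% Triton X-100 in PBS, stained with 1 μg/mL rhodamine-phalloidin for 30 min at room temperature, and imaged by confocal microscopy.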

T1 sequence (Q92633 whole entry): as above

Structure (SMILES) | EC50 [1] [nM] | EC50 [2] [nM] | Neurite retraction (cell morphology change mediated by LPA1) (LPA1 [3]) | F-actin stress fiber formation (LPA1 [4])
CCCCCCCC/C=C\CCCCCCCC(=O)OCC(O)COP(=O)(O)O (centres unmarked) [LPA 18:1 sn1, 1-oleoyl-LPA] | 146 ± 74 | 0.345 ± 0.202 | – | –
CCCCC/C=C\C/C=C\C/C=C\C/C=C\CCCC(=O)OC[C@@H](O)COP(=O)(O)O [1-ALPA, 1-arachidonoyl-LPA] | 1120 ± 1480 | – | – | –
CCCCC/C=C\C/C=C\C/C=C\C/C=C\CCCC(=O)NCCOP(=O)(O)O [pAEA] | – | – | robust activation | activated
